Assay [1] in a line: Inhibition of sheep placental COX2 by liquid scintillation counter.
For assay [2], the target named is T1, Prostaglandin G/H synthase 1 (Ovis aries) (UniProt P05979).
T1 sequence (whole entry): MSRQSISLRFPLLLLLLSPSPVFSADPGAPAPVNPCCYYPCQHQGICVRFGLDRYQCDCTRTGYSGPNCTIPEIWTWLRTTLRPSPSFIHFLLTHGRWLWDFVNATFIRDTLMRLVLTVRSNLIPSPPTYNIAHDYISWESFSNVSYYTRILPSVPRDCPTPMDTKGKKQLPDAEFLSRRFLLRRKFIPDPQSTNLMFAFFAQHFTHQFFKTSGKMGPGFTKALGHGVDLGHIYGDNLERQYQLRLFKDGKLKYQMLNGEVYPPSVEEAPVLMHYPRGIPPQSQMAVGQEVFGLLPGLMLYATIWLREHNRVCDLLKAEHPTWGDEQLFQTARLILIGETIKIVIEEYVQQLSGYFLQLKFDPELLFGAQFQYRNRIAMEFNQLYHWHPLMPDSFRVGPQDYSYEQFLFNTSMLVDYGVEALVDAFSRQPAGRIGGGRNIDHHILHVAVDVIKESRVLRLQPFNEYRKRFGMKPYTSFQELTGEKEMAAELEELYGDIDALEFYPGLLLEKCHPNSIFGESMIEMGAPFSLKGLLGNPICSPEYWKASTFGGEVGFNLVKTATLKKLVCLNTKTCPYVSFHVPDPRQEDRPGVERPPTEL
As to the kind of experiment: Inhibition of COX1 from ram seminal vesicles at 10 ug/ml by liquid scintillation counter.

Assay [3] has as its target Prostaglandin G/H synthase 2 (Ovis aries, UniProt P79208). As to the kind of experiment: Inhibition of sheep placental COX2 by liquid scintillation counter. In outline: (§1)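 Enzymes used were ram seminal vesicle COX-1 and sheep placenta COX-2 (70% pure), 2 units each, in 0.1 M Tris-HCl pH 7.5 with 1 mM hematin and 2 mM phenol. Sample was preincubated 2 min at 37 °C, then 51.4 µM [1-14C]arachidonic acid was added for 2 min at 37 °C. Extraction used hexane-EtOAc (2:1); PGE2 was measured by radioimmunoassay with scintillation counting. IC50 came from duplicate four-point titration.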

The target in assay [4] is T2, Prostaglandin G/H synthase 1 (Ovis aries, UniProt P05979).
T2 sequence (P05979 whole entry): T1 sequence (whole entry)
As to the kind of experiment: Inhibition of COX1 from ram seminal vesicles by liquid scintillation counter. Put shortly: as §1

For assay [5], the system named is Prostaglandin G/H synthase 2 (Ovis aries). Kind of assay: Inhibition of sheep placental COX2 at 10 ug/ml by liquid scintillation counter.

Molecules are shown by their SMILES.

Chain of Prostaglandin G/H synthase 2 (P79208 whole entry, looked up): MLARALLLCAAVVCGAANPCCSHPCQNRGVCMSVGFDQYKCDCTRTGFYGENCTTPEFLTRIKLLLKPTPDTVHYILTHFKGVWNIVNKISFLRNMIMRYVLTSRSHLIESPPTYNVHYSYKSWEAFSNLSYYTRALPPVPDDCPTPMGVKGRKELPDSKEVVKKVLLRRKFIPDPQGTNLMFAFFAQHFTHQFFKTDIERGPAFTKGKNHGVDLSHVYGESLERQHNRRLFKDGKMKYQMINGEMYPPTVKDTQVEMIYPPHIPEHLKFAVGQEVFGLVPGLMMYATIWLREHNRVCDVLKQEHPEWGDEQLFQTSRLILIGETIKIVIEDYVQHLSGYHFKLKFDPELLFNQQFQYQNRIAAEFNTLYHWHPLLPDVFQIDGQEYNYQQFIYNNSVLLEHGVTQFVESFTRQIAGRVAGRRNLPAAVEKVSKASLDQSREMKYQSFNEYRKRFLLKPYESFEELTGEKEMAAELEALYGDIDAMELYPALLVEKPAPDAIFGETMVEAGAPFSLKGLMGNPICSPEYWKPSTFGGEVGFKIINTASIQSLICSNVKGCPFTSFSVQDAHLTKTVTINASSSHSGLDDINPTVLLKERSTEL

Molecule `C=C(CC[C@@H](C(=O)O[C@@H]1OC[C@@H](O)[C@H](O)[C@H]1O)[C@H]1CC[C@@]2(C)C3=C(CC[C@]12C)[C@@]1(C)CC[C@@H](OC(C)=O)C(C)(C)[C@@H]1CC3)C(C)C` displayed an INH in assay [1] of 1.85 ×10⁻⁵ M. Further, in assay [2], the inhibition (as a rule, how much of the control response was suppressed) stood at 21.7%.

In the case of `CC(C)(O)[C@@H](O)CC[C@@H](C(=O)O)[C@H]1CC[C@@]2(C)C3=C(CC[C@]12C)[C@@]1(C)CCC(=O)C(C)(C)[C@@H]1CC3` [FOMITOPINIC ACID A], in assay [3], half-maximal inhibition (IC50) was put at 1.15 µM. In assay [2], this molecule gave an inhibition of 18.1%.

On to `CC(C)=CCC[C@@H](C(=O)O[C@@H]1OC[C@@H](O)[C@H](O)[C@H]1O)[C@H]1CC[C@@]2(C)C3=C(CC[C@]12C)[C@@]1(C)CCC(=O)C(C)(C)[C@@H]1CC3` [FOMITOSIDE C], for which the IC50 (in general, the concentration that gives 50% inhibition) in assay [3] was 5110 µM; in assay [4], 1910 µM.

Take `C=C(CC[C@@H](C(=O)O[C@@H]1OC[C@@H](O)[C@H](O)[C@H]1O)[C@H]1CC[C@@]2(C)C3=C(CC[C@]12C)[C@@]1(C)CCC(=O)C(C)(C)[C@@H]1CC3)C(C)C` [FOMITOSIDE D]: the figures for the IC50 in assay [3] and in assay [4] were 2390 µM and 3330 µM, respectively.

Molecule `CC(=O)O[C@@H]1CC[C@]2(C)C3=C(CC[C@H]2C1(C)C)[C@]1(C)CC[C@H]([C@@H](C/C=C/C(C)(C)O)C(=O)O[C@@H]2OC[C@@H](O)[C@H](O)[C@H]2O)[C@@]1(C)CC3` [FOMITOSIDE E] displayed an IC50 in assay [3] of 0.15 µM. In assay [2], this molecule displayed an inhibition of 57.2%.

In turn, `CC(=O)O[C@@H]1CC[C@]2(C)C3=C(CC[C@H]2C1(C)C)[C@]1(C)CC[C@H]([C@@H](CCC=C(C)C)C(=O)O[C@@H]2OC[C@@H](O)[C@H](O)[C@H]2O)[C@@]1(C)CC3` [FOMITOSIDE F] returned a half-inhibitory concentration (IC50) in assay [3] of 1.13 µM. In addition, the inhibition in assay [2] worked out at 27.5%.

With `COC(=O)CC(C)(O)CC(=O)O[C@@H]1CC[C@]2(C)C3=C(CC[C@H]2C1(C)C)[C@]1(C)CC[C@H]([C@@H](CCC=C(C)C)C(=O)O[C@@H]2OC[C@@H](O)[C@H](O)[C@H]2O)[C@@]1(C)CC3` (some centres undefined) [FOMITOSIDE H], the inhibition in assay [5] came to 70.1%. The molecule also had a half-maximal inhibitory concentration (IC50) in assay [4] of 73.9 µM.

The values above are taken from ChEMBL document CHEMBL1142564, “Lanostane triterpenoids and triterpene glycosides from the fruit body of Fomitopsis pinicola and their inhibitory activity against COX-1 and COX-2” (J Nat Prod, 2005).
